What was measured:
[1] = target: Isocitrate dehydrogenase [NADP] cytoplasmic (Homo sapiens, UniProt O75874, R132H); assay: Inhibition of human IDH1 R132H mutant expressed in Escherichia coli BL21-CodonPlus assessed as reduction in NADPH consumption
MDCK [2] = assay: Permeability from apical to basolateral side in MDCK cells expressing MDR1 at 10 uM incubated at 37 degC for 90 mins by LC/MS/MS method; format: ADME, cell-based, Canis lupus familiaris; conditions: dog, 1.5 h
In short: (§1)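 MDCK-MDR1 monolayers were used 3–4 days after seeding on 0.4 μm Transwell filters, only if TEER exceeded 1000 Ω·cm² before and after the run. They were preincubated 30 min in HBSS with 50 mM HEPES, pH ≈ 7.4. Donor got 10 μM compound (final, 0.1% DMSO), then 90 min at 37 °C. Both sides were sampled and quantified by LC-MS/MS SRM. Papp = dQ/dt/(A·C0).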

MDCK [3] = assay: Permeability from basolateral to apical side in MDCK cells expressing MDR1 at 10 uM incubated at 37 degC for 90 mins by LC/MS/MS method; format: ADME, cell-based, Canis lupus familiaris; conditions: dog, 1.5 h; in short: as §1
MDCK [4] = assay: Efflux ratio, ratio of permeability from basolateral side over apical to basolateral side in MDCK cells expressing MDR1 at 10 uM incubated at 37 degC for 90 mins by LC/MS/MS method; format: ADME, cell-based, Canis lupus familiaris; conditions: dog, 1.5 h
In short: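 MDCK-MDR1 monolayers (passage 24–33, seeded at 60000 cells/cm² on Transwell filters) were used 3–4 days post-seeding if TEER stayed >1000 Ω·cm². After 30 min preincubation in HBSS/50 mM HEPES pH ≈7.4, compound was added to the donor side (10 μM initial, 0.1% DMSO) A→B or B→A, 37 °C, 90 min. LC-MS/MS SRM quantification; Papp = dQ/dt/(A·C0).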

[5] = Inhibition of neurosphere formation of human BT142 cells by CCK8 assay; format: functional, cell-based
In short: (§2)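 Neurosphere cultures grown serum-free at 37 °C, 5% CO2 (neurobasal medium, N2/B27, bFGF and EGF 50 ng/mL each, penicillin/streptomycin). BXD lines come from patient-tumour orthotopic xenografts; BT-142 carries endogenous IDH1 R132H and gets extra supplements (PDGF-AA, insulin, transferrin, others). 2000 cells/well were exposed to 0.002, 0.02, 0.2, 2 or 20 μM for up to 13 days. CCK-8 viability was read on days 4, 7, 10 and 13.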

[6] = Inhibition of neurosphere formation of […] BXD4687 cells by CCK8 assay; format: functional, cell-based; in short: as §2
[7] = Inhibition of neurosphere formation of […] BXD3752 cells by CCK8 assay; format: functional, cell-based; in short: as §2
[8] = Inhibition of cell proliferation of human WI38 cells by CCK8 assay; format: functional, cell-based; conditions: WI-38
[9] = Inhibition of neurosphere formation of human BT142 cells at 2 uM by CCK8 assay; format: functional; in short: as §2
[10] = Inhibition of neurosphere formation of human BT142 cells at 20 uM by CCK8 assay; format: functional
In short: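 BT-142 glioma cells (endogenous IDH1 R132H) grown as neurospheres in serum-free neurobasal/N2/B27 medium with bFGF, EGF, PDGF-AA and other supplements. 2000 cells/well treated for up to 13 days. Viability by CCK-8 at days 4, 7, 10 and 13.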

[11] = Cytotoxicity against human HT1080 cells up to 30 uM; format: cell-based; conditions: ht-1080
[12] = target: Isocitrate dehydrogenase [NADP] cytoplasmic (Homo sapiens, UniProt O75874); assay: Inhibition of wild type human IDH1 expressed in Escherichia coli BL21-CodonPlus assessed as NADPH production
Sequence of Isocitrate dehydrogenase [NADP] cytoplasmic (Homo sapiens, UniProt O75874) (O75874 whole entry): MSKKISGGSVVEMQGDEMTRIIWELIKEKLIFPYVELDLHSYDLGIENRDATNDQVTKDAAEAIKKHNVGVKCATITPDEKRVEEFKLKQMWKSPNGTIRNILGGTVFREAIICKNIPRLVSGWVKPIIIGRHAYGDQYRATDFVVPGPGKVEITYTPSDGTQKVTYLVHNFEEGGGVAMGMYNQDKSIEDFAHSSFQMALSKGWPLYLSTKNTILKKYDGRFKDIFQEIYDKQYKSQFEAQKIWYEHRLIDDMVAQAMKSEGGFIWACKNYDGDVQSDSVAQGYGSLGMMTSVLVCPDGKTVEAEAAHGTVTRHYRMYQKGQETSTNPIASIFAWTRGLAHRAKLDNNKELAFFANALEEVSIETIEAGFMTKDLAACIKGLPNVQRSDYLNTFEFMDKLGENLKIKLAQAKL

[13] = Selectivity index, ratio of EC50 for human BXD3752 cells to EC50 for human BT142 cells
[14] = Selectivity index, ratio of EC50 for human BXD4687 cells to EC50 for human BT142 cells

Sequence of Isocitrate dehydrogenase [NADP] cytoplasmic (Homo sapiens, UniProt O75874, R132H) (O75874 2-414 R132H limits assumed): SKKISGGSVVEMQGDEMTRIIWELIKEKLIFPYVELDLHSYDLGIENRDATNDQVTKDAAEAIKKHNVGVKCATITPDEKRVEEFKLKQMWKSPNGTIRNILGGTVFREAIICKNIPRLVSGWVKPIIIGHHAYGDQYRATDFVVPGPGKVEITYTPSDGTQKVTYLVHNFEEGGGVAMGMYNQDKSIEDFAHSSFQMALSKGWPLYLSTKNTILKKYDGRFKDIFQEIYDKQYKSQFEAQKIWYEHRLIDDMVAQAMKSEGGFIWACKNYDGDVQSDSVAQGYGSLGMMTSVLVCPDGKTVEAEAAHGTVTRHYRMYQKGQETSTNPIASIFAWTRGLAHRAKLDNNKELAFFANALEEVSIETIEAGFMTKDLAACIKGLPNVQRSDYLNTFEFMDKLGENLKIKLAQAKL

With `Cc1cc(Cc2cccc(-c3ccccc3)c2)n(O)c(=O)c1` the Ki [1] was 0.6 µM.

Work on `Cc1cc(C)cc(Cc2cc(C)cc(=O)n2O)c1` yielded a Ki [1] of 3.1 µM.

With `O=c1cccc(-c2ccccc2)n1O` the Ki [1] was > 50 µM.

For `O=c1ccc(-c2ccccc2)cn1O` [1-HYDROXY-5-PHENYLPYRIDIN-2(1H)-ONE], the Ki [1] was 50 µM.

In the case of `COc1cccc(Cc2c(C)ccn(O)c2=O)c1`, the Ki [1] is reported as 16.2 µM.

With `Cc1ccccc1C(C(=O)NC1CCCCC1)N(C(=O)Cn1ccnc1C)c1cccc(F)c1` (configuration not stated) the permeability (MDCK [2]) was 0.15 ×10⁻⁶ cm/s, the permeability (MDCK [3]) was 10.4 ×10⁻⁶ cm/s and the Ratio (MDCK [4]) was 72.6. For the same compound, the EC50 [5] was > 20 µM, the EC50 [6] was > 20 µM and the EC50 [7] was > 20 µM. The EC50 [8] was > 50 µM, the inhibition at 2 µM [9] was 40% and the inhibition at 20 µM [10] was 40%.

`Cc1cc(Cc2cccc(C(N)=O)c2)n(O)c(=O)c1` showed a Ki [1] of 8.5 µM.

In the case of `COc1cccc(Cc2cc(C)cc(=O)n2O)c1`, the Ki [1] is reported as 0.15 µM, the Activity [11] is reported as “Non-toxic” and the permeability (MDCK [2]) is reported as 5.39 ×10⁻⁶ cm/s. It also gave a permeability (MDCK [3]) of 8.88 ×10⁻⁶ cm/s, a Ratio (MDCK [4]) of 1.7 and an EC50 [5] of 0.63 µM. The EC50 [6] was 1.2 µM, the EC50 [7] was 2.5 µM and the EC50 [8] was > 50 µM. For the same compound, the Ki [12] was > 30 µM.

With `Cc1cc(Cc2cc3ccccc3s2)n(O)c(=O)c1` the Ki [1] was 22.5 µM.

In the case of `Cc1cc(Cc2ccc(-c3ccc(O)cc3)cc2)n(O)c(=O)c1`, the Ki [1] is reported as 0.25 µM, the Activity [11] is reported as “Non-toxic” and the EC50 [5] is reported as 0.69 µM. For the same compound, the EC50 [6] was 16 µM, the EC50 [7] was 5.1 µM and the EC50 [8] was > 50 µM. For the same compound, the Ki [12] was 15.2 µM.

Work on `Cc1cc(Cc2cccc(F)c2)n(O)c(=O)c1` yielded a Ki [1] of 2.2 µM.

With `COc1cc(Cc2ccccc2)n(O)c(=O)c1` the Ki [1] was 5.5 µM.

For `Cc1cc(Cc2ccc(C#N)cc2)n(O)c(=O)c1`, the Ki [1] was 12.5 µM.

With `O=C(NO)c1cccc(=O)n1O` the Ki [1] was 4.5 µM and the Ki [12] was > 50 µM.

With `Cc1cc(Cc2ccc(-c3cccc(O)c3)cc2)n(O)c(=O)c1` the Ki [1] was 0.27 µM.

With `O=c1ccc(Oc2ccccc2)cn1O` the Ki [1] was 46 µM.

`Cc1cc(Cc2cccc3cc(O)ccc23)n(O)c(=O)c1` showed a Ki [1] of 27.5 µM.

In the case of `Cc1cc(Cc2ccccc2)n(N)c(=O)c1`, the Ki [1] is reported as 3.8 µM.

With `COc1ccc(-c2ccc(Cc3cc(C)cc(=O)n3O)cc2)cc1` the Ki [1] was 0.34 µM, the Activity [11] was “Non-toxic” and the EC50 [5] was 0.26 µM. For the same compound, the EC50 [6] was 7.6 µM, the EC50 [7] was 2.8 µM and the EC50 [8] was > 50 µM. The “Ratio EC50” value [13] was >10, the “Ratio EC50” value [14] was >10 and the Ki [12] was 14 µM.

With `COC(=O)c1ccc(CCc2cccc(=O)n2O)cc1` the Ki [1] was 27 µM.

In the case of `CC(C)c1cc(Cc2ccccc2)n(O)c(=O)c1`, the Activity [11] is reported as “Non-toxic”.

With `Cc1cc(Cc2ccc(O)cc2)n(O)c(=O)c1` the Activity [11] was “Non-toxic”.

Compound `Cc1cc(Cc2cc(-c3ccccc3)cc(-c3ccccc3)c2)n(O)c(=O)c1` has a Ki [1] of 0.3 µM.

Work on `COc1ccccc1Cc1cc(C)cc(=O)n1O` yielded a Ki [1] of 0.49 µM.

In the case of `Cc1cc(Cc2ccsc2)n(O)c(=O)c1`, the Ki [1] is reported as 0.95 µM.

Work on `O=c1cccc(CCc2ccccc2)n1O` yielded a Ki [1] of 10 µM.

In the case of `Cc1cc(Cc2c(F)c(F)c(F)c(F)c2F)n(O)c(=O)c1`, the Ki [1] is reported as 2.2 µM.

For `O=c1cccc(Cc2ccccc2)n1O`, the Activity [11] was “Non-toxic”.

For `O=c1ccc(CCCc2ccccc2)cn1O`, the Ki [1] was > 50 µM.

For `COc1cccc(-c2ccc(Cc3cc(C)cc(=O)n3O)cc2)c1`, the Ki [1] was 0.14 µM, the Activity [11] was “Non-toxic” and the Ki [12] was 13 µM.

Work on `Cc1cc(Cc2cccc3ccccc23)n(O)c(=O)c1` yielded a Ki [1] of 0.95 µM.

With `O=C(Cc1ccccc1)Nc1ccc(=O)n(O)c1` the Ki [1] was > 50 µM.

For `O=c1cc(O)cc(Cc2ccccc2)n1O`, the Ki [1] was 0.38 µM and the Activity [11] was “Non-toxic”.

With `Cn1nnc2c(C(N)=O)ncn2c1=O` [TEMOZOLOMIDE] the EC50 [5] was > 50 µM, the EC50 [6] was > 50 µM and the EC50 [7] was > 50 µM.

For `Cc1ccn(O)c(=O)c1Cc1cccc(O)c1`, the Ki [1] was 13.6 µM.

With `COc1ccc(Cc2cc(C)cc(=O)n2O)cc1` the Ki [1] was 0.56 µM.

With `Cc1cc(Cc2ccccc2O)n(O)c(=O)c1` the Ki [1] was 0.65 µM.

For `Cc1cc(C2CCCCC2)n(O)c(=O)c1` [CICLOPIROX], the Ki [1] was > 50 µM.

`Cc1cc(Cc2ccc(Oc3ccccc3)cc2)n(O)c(=O)c1` gave a Ki [1] of 0.75 µM.

Work on `Cc1cc(Cc2ccc(C(F)(F)F)cc2)n(O)c(=O)c1` yielded a Ki [1] of 3.2 µM.

For `Cc1cc(Cc2ccccc2)n(O)c(=O)c1`, the Activity [11] was “Non-toxic”, the permeability (MDCK [2]) was 5.45 ×10⁻⁶ cm/s and the permeability (MDCK [3]) was 6.34 ×10⁻⁶ cm/s. It also gave an EC50 [5] of 0.37 µM, an EC50 [6] of 6.8 µM and an EC50 [7] of 5.9 µM.

In the case of `CC(=O)OCc1cc(Cc2ccccc2)n(O)c(=O)c1`, the Ki [1] is reported as 4.5 µM.

In the case of `Cc1cc(Cc2cccc(O)c2)n(O)c(=O)c1`, the Ki [1] is reported as 0.14 µM, the Activity [11] is reported as “Non-toxic” and the EC50 [5] is reported as 1.8 µM. For the same compound, the EC50 [6] was 7.5 µM, the EC50 [7] was 6.2 µM and the EC50 [8] was > 50 µM. The Ki [12] was > 30 µM.

`Cc1cc(COc2ccccc2)n(O)c(=O)c1` gave a Ki [1] of 0.87 µM.

For `O=C(NCc1ccccc1)c1ccc(=O)n(O)c1`, the Ki [1] was > 50 µM.

With `Cc1cc(Cc2cccc(C#N)c2)n(O)c(=O)c1` the Ki [1] was 1.6 µM.

`Cc1ccn(O)c(=O)c1Cc1ccccc1` showed a Ki [1] of 9.5 µM.

For `CC(c1ccccc1)c1cccc(=O)n1O` (configuration not stated), the Ki [1] was > 50 µM.

`COc1ccc2c(Cc3cc(C)cc(=O)n3O)cccc2c1` gave a Ki [1] of 40.5 µM.

With `O=c1ccc(CCc2ccccc2)cn1O` the Ki [1] was > 50 µM.

With `O=C(NO)c1ccc(=O)n(O)c1` the Ki [1] was > 50 µM.

With `Cc1cc(C)n(O)c(=O)c1` [METIPIROX] the Ki [1] was > 50 µM.

For `Cc1cc(Cc2cccc(C(=O)O)c2)n(O)c(=O)c1`, the Ki [1] was > 50 µM.

`O=c1cc(CO)cc(Cc2ccccc2)n1O` gave a Ki [1] of 5.6 µM.
